Format in all cases: nucleic-acid assay
Assay [1] has as its system Nucleic Acid. Nature of the assay: Displacement of ethidium bromide from minor groove region of DNA at 3 uM by […] analysis. Put shortly:
(§1)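 CSI microarray of hairpinned dsDNA probes covering all 9 bp permutations. The array was incubated 1 h with 6 μM EtBr in binding buffer (100mM NaCl, 100mM Tris pH 8.0). Unlabeled ligand (3 μM) was then added to the EtBr solution for a further 1 h to reach equilibrium. Per-feature ratio of displaced to undisplaced EtBr fluorescence, expressed as FD = 1−(1−Rseq)/(1−RMax).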

In assay [2] the test system is Nucleic Acid. The experiment in a line: Displacement of ethidium bromide from DNA TAGAATA region at 3 uM by […] analysis. The gist of the method: as §1
The test system of assay [3] is Nucleic Acid. Nature of the assay: Displacement of ethidium bromide from DNA TGAATAA region at 3 uM by […] analysis. The gist of the method: as §1
For assay [4], the system named is Nucleic Acid. The experiment in a line: Displacement of ethidium bromide from DNA TATTAGA region at 3 uM by […] analysis. The gist of the method:
as §1

Assay [5] concerns Nucleic Acid. The experiment in a line: Displacement of ethidium bromide from DNA AATA region by […] analysis. Put shortly:
as §1

The test system of assay [6] is Nucleic Acid. Nature of the assay: Displacement of ethidium bromide from DNA AAAA region by […] analysis. The gist of the method:
as §1

Assay [7] relates to Nucleic Acid. Nature of the assay: Displacement of ethidium bromide from DNA ATAA region by […] analysis. Put shortly:
as §1

Assay [8] has as its system Nucleic Acid. The experiment in a line: Displacement of ethidium bromide from DNA TAAA region by […] analysis. Put shortly: as §1
Assay [9] relates to Nucleic Acid. The experiment in a line: Displacement of ethidium bromide from DNA ATTA region by […] analysis. The gist of the method:
as §1

In assay [10] the test system is Nucleic Acid. The experiment in a line: Displacement of ethidium bromide from DNA AAAT region by […] analysis. Put shortly:
as §1

Assay [11] deals with Nucleic Acid. Nature of the assay: Displacement of ethidium bromide from DNA ATAT region by […] analysis. Put shortly: as §1
The subject of assay [12] is Nucleic Acid. The experiment in a line: Displacement of ethidium bromide from DNA TATA region by […] analysis. The gist of the method: as §1
For assay [13], the system named is Nucleic Acid. The experiment in a line: Displacement of ethidium bromide from DNA TTAA region by […] analysis. Put shortly:
as §1

Assay [14] deals with Nucleic Acid. Nature of the assay: Binding affinity to minor groove region of DNA.

Activity calls are given as the source filed them. The calls are words filed in the database; no cut-off is given here.

One may read the Kd as a measure of binding affinity in units of concentration. With `Cn1cc(NC(=O)c2cc(NC(=O)CNC(=N)N)cn2C)cc1C(=O)NCCC(=N)N` [NETROPSIN], the outcome with Nucleic Acid [1], in the assay on Nucleic Acid [2], with Nucleic Acid [3], with Nucleic Acid [4], in the assay with Nucleic Acid [5] and in the assay with Nucleic Acid [6] was Active. Besides, the outcome in the assay on Nucleic Acid [7], in the assay with Nucleic Acid [8], with Nucleic Acid [9], with Nucleic Acid [10], with Nucleic Acid [11] and with Nucleic Acid [12] was Active. Besides, the result with Nucleic Acid [13] was Active. Besides, binding on Nucleic Acid [14] was characterised by a dissociation constant (Kd) of 1 nM.
